Reference: ChEMBL document CHEMBL2016577, “Preparation, antibacterial evaluation and preliminary structure-activity relationship (SAR) study of benzothiazol- and benzoxazol-2-amine derivatives” (Bioorg Med Chem Lett, 2012)
Values after ≈ are worked out from the molar mass of the structure shown.

What was measured:
Staphylococcus aureus [1] = assay: Antibacterial activity against Staphylococcus aureus ATCC 25923 after 16 hrs by broth microdilution method; type: functional; conditions: ATCC 25923, 16 h
Enterococcus faecalis [2] = assay: Antibacterial activity against Enterococcus faecalis ATCC 29212 after 16 hrs by broth microdilution method; type: functional; conditions: ATCC 29212, 16 h
Escherichia coli [3] = assay: Antibacterial activity against Escherichia coli ATCC 29425 after 16 hrs by broth microdilution method; type: functional; conditions: ATCC 29425, 16 h
Staphylococcus aureus [4] = assay: Antibacterial activity against methicillin-susceptible Staphylococcus aureus after 16 hrs by broth microdilution method; type: functional
Procedure, shortened: (§1)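 Clinical isolates, including strains resistant to common antimicrobials, tested by the standard broth dilution method. The read-out is the minimum inhibitory concentration in μg/mL. Each value is representative of three independent determinations.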

Staphylococcus aureus [5] = assay: Antibacterial activity against methicillin-resistant Staphylococcus aureus after 16 hrs by broth microdilution method; type: functional; procedure, shortened: as §1
Streptococcus pneumoniae [6] = assay: Antibacterial activity against penicillin-susceptible Streptococcus pneumoniae after 16 hrs by broth microdilution method; type: functional
Streptococcus pneumoniae [7] = assay: Antibacterial activity against penicillin-resistant Streptococcus pneumoniae after 16 hrs by broth microdilution method; type: functional; procedure, shortened: as §1
Enterococcus faecalis [8] = assay: Antibacterial activity against vancomycin-susceptible Enterococcus faecalis after 16 hrs by broth microdilution method; type: functional
Enterococcus faecalis [9] = assay: Antibacterial activity against vancomycin-resistant Enterococcus faecalis after 16 hrs by broth microdilution method; type: functional; procedure, shortened: as §1
Enterococcus faecium [10] = assay: Antibacterial activity against vancomycin-susceptible Enterococcus faecium after 16 hrs by broth microdilution method; type: functional; procedure, shortened: as §1
Enterococcus faecium [11] = assay: Antibacterial activity against vancomycin-resistant Enterococcus faecium after 16 hrs by broth microdilution method; type: functional; procedure, shortened: as §1
Escherichia coli [12] = assay: Antibacterial activity against Escherichia coli clinical isolate after 16 hrs by 2-fold microdilution method; type: functional
HEK293 = assay: Cytotoxicity against human HEK293 cells after 48 hrs by MTT assay; type: cell-based; conditions: HEK293, 48 h
Procedure, shortened: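 Standard MTT assay in Human Embryonic Kidney 293 cells, with 64 μg/mL as the top concentration tested. IC50 came from three independent experiments.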

[13] = Cytotoxicity against human HEK293 cells at 64 ug/ml after 48 hrs by MTT assay; type: cell-based; conditions: read-out: INH
Procedure, shortened: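 HEK293 cells were exposed to compound at 64 μg/mL and assessed by standard MTT. Inhibitory rate was recorded across three independent experiments.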

Albumin = Albumin (Bos taurus, UniProt P02769); assay: Binding affinity to bovine serum albumin BY HPLC analysis; type: ADME; conditions: cattle, isolated protein
Chain of Albumin (P02769 whole entry): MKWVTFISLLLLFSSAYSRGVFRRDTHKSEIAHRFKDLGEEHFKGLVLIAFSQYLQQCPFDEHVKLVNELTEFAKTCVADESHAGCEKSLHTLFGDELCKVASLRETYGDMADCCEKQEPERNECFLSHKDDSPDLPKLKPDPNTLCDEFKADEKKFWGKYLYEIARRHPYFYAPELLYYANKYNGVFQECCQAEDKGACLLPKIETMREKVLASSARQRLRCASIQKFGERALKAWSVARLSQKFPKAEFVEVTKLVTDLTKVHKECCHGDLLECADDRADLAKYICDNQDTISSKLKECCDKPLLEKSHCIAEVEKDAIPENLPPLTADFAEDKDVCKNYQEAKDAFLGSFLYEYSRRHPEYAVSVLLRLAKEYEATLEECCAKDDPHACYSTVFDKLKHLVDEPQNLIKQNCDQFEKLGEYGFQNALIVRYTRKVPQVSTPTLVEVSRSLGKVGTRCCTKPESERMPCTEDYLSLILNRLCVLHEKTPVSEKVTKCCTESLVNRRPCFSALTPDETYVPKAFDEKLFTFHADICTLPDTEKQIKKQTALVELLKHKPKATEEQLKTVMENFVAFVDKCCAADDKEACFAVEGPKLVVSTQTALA
Procedure, shortened: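 Compound was incubated with BSA standard solution and the bound fraction separated by centrifugal ultrafiltration. Free compound was quantified by HPLC. Binding degree = (Cb–Ca)/Cb, where Cb and Ca are the compound concentrations before and after interaction with BSA.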

SMILES	MIC (Staphylococcus aureus [1]) [mg/L]	MIC (Enterococcus faecalis [2]) [mg/L]	MIC (Escherichia coli [3]) [mg/L]	also measured
c1ccc(CNCCCNc2nc3ccccc3o2)cc1	> 64	> 64	> 64	–
Cl.O=c1cc(NCCCNCc2ccc(Cl)c(Cl)c2)[nH]c2ccccc12	4	0.5	> 64	MIC (Staphylococcus aureus [4]): 2 mg/L; MIC (Staphylococcus aureus [5]): 2 mg/L; MIC (Streptococcus pneumoniae [6]): 4 mg/L; MIC (Streptococcus pneumoniae [7]): 8 mg/L; MIC (Enterococcus faecalis [8]): 1 mg/L; MIC (Enterococcus faecalis [9]): 2 mg/L; MIC (Enterococcus faecium [10]): 1 mg/L; MIC (Enterococcus faecium [11]): 1 mg/L; MIC (Escherichia coli [12]): > 64 mg/L; IC50 (HEK293): > 64 mg/L; cytotoxicity at 48 h, 64 ug/ml [13]: 15%
c1ccc(CNCCNc2nc3ccccc3s2)cc1	> 64	> 64	> 64	–
c1ccc(CNCCCNc2nc3ccccc3s2)cc1	> 64	> 64	> 64	–
Clc1ccc(CNCCNc2nc3ccccc3s2)cc1	8 (≈ 25.2 µM)	32 (≈ 101 µM)	> 64	–
Clc1ccc(CNCCCNc2nc3ccccc3s2)cc1	16 (≈ 48.2 µM)	8 (≈ 24.1 µM)	> 64	–
Brc1cccc(CNCCNc2nc3ccccc3s2)c1	8 (≈ 22.1 µM)	64 (≈ 177 µM)	64 (≈ 177 µM)	–
Brc1cccc(CNCCCNc2nc3ccccc3s2)c1	16 (≈ 42.5 µM)	8 (≈ 21.3 µM)	32 (≈ 85 µM)	–
Oc1ccc(CNCCNc2nc3ccccc3s2)cc1	16 (≈ 53.4 µM)	32 (≈ 107 µM)	> 64	–
Oc1ccc(CNCCCNc2nc3ccccc3s2)cc1	16 (≈ 51 µM)	32 (≈ 102 µM)	> 64	–
COc1ccc(CNCCNc2nc3ccccc3s2)cc1	32 (≈ 102 µM)	32 (≈ 102 µM)	> 64	–
COc1ccc(CNCCCNc2nc3ccccc3s2)cc1	64 (≈ 195 µM)	64 (≈ 195 µM)	> 64	–
Clc1ccc(CNCCNc2nc3ccccc3s2)c(Cl)c1	2 (≈ 5.68 µM)	8 (≈ 22.7 µM)	32 (≈ 90.8 µM)	–
Clc1ccc(CNCCCNc2nc3ccccc3s2)c(Cl)c1	8 (≈ 21.8 µM)	8 (≈ 21.8 µM)	> 64	–
COc1ccc2nc(NCCCNCc3ccc(Cl)c(Cl)c3)sc2c1	4 (≈ 10.1 µM)	4 (≈ 10.1 µM)	> 64	–
Clc1ccc2nc(NCCCNCc3ccc(Cl)c(Cl)c3)sc2c1	4 (≈ 9.98 µM)	2 (≈ 4.99 µM)	32 (≈ 79.8 µM)	–
Clc1ccc2sc(NCCCNCc3ccc(Cl)c(Cl)c3)nc2c1	2 (≈ 4.99 µM)	2 (≈ 4.99 µM)	32 (≈ 79.8 µM)	–
Fc1ccc2nc(NCCCNCc3ccc(Cl)c(Cl)c3)sc2c1	1 (≈ 2.6 µM)	2 (≈ 5.2 µM)	32 (≈ 83.3 µM)	–
Fc1ccc2sc(NCCCNCc3ccc(Cl)c(Cl)c3)nc2c1	1 (≈ 2.6 µM)	2 (≈ 5.2 µM)	32 (≈ 83.3 µM)	–
Fc1cc2nc(NCCCNCc3ccc(Cl)c(Cl)c3)sc2cc1F	0.5 (≈ 1.24 µM)	1 (≈ 2.49 µM)	32 (≈ 79.5 µM)	MIC (Staphylococcus aureus [4]): 0.5 mg/L (≈ 1.24 µM); MIC (Staphylococcus aureus [5]): 1 mg/L (≈ 2.49 µM); MIC (Streptococcus pneumoniae [6]): 4 mg/L (≈ 9.94 µM); MIC (Streptococcus pneumoniae [7]): 4 mg/L (≈ 9.94 µM); MIC (Enterococcus faecalis [8]): 1 mg/L (≈ 2.49 µM); MIC (Enterococcus faecalis [9]): 1 mg/L (≈ 2.49 µM); MIC (Enterococcus faecium [10]): 2 mg/L (≈ 4.97 µM); MIC (Enterococcus faecium [11]): 2 mg/L (≈ 4.97 µM); MIC (Escherichia coli [12]): > 64 mg/L; IC50 (HEK293): > 64 mg/L; Activity (Albumin): 1.4%; cytotoxicity at 48 h, 64 ug/ml [13]: 15%
CC1(C)S[C@@H]2[C@H](NC(=O)[C@H](N)c3ccccc3)C(=O)N2[C@H]1C(=O)O [AMPICILLIN]	–	–	–	MIC (Staphylococcus aureus [4]): 0.0625 mg/L (≈ 0.179 µM); MIC (Staphylococcus aureus [5]): > 64 mg/L; MIC (Streptococcus pneumoniae [6]): 0.125 mg/L (≈ 0.358 µM); MIC (Streptococcus pneumoniae [7]): > 64 mg/L; MIC (Enterococcus faecalis [8]): 0.125 mg/L (≈ 0.358 µM); MIC (Enterococcus faecalis [9]): > 64 mg/L; MIC (Enterococcus faecium [10]): 0.25 mg/L (≈ 0.715 µM); MIC (Enterococcus faecium [11]): > 64 mg/L; MIC (Escherichia coli [12]): 0.25 mg/L (≈ 0.715 µM)
CO/N=C(\C(=O)N[C@@H]1C(=O)N2C(C(=O)O)=C(COC(C)=O)CS[C@H]12)c1csc(N)n1 [CEFOTAXIME]	–	–	–	MIC (Staphylococcus aureus [4]): 1 mg/L (≈ 2.2 µM); MIC (Staphylococcus aureus [5]): > 64 mg/L; MIC (Streptococcus pneumoniae [6]): 1 mg/L (≈ 2.2 µM); MIC (Streptococcus pneumoniae [7]): 64 mg/L (≈ 141 µM); MIC (Enterococcus faecalis [8]): 1 mg/L (≈ 2.2 µM); MIC (Enterococcus faecalis [9]): > 64 mg/L; MIC (Enterococcus faecium [10]): 1 mg/L (≈ 2.2 µM); MIC (Enterococcus faecium [11]): > 64 mg/L; MIC (Escherichia coli [12]): 0.25 mg/L (≈ 0.549 µM)

The next lines start with results.

MIC (Staphylococcus aureus [1]) [mg/L]	MIC (Enterococcus faecalis [2]) [mg/L]	MIC (Escherichia coli [3]) [mg/L]	SMILES	also measured
> 64	> 64	> 64	c1ccc(CNCCNc2nc3ccccc3o2)cc1	–
8 (≈ 26.5 µM)	32 (≈ 106 µM)	> 64	Clc1ccc(CNCCNc2nc3ccccc3o2)cc1	–
16 (≈ 50.7 µM)	16 (≈ 50.7 µM)	> 64	Clc1ccc(CNCCCNc2nc3ccccc3o2)cc1	–
8 (≈ 23.1 µM)	64 (≈ 185 µM)	> 64	Brc1cccc(CNCCNc2nc3ccccc3o2)c1	–
16 (≈ 44.4 µM)	8 (≈ 22.2 µM)	32 (≈ 88.8 µM)	Brc1cccc(CNCCCNc2nc3ccccc3o2)c1	–
32 (≈ 113 µM)	32 (≈ 113 µM)	> 64	Oc1ccc(CNCCNc2nc3ccccc3o2)cc1	–
32 (≈ 108 µM)	32 (≈ 108 µM)	> 64	Oc1ccc(CNCCCNc2nc3ccccc3o2)cc1	–
64 (≈ 215 µM)	64 (≈ 215 µM)	> 64	COc1ccc(CNCCNc2nc3ccccc3o2)cc1	–
32 (≈ 103 µM)	32 (≈ 103 µM)	> 64	COc1ccc(CNCCCNc2nc3ccccc3o2)cc1	–
16 (≈ 47.6 µM)	8 (≈ 23.8 µM)	> 64	Clc1ccc(CNCCNc2nc3ccccc3o2)cc1Cl	–
16 (≈ 45.7 µM)	2 (≈ 5.71 µM)	32 (≈ 91.4 µM)	Clc1ccc(CNCCCNc2nc3ccccc3o2)cc1Cl	–
8 (≈ 23.8 µM)	8 (≈ 23.8 µM)	> 64	Clc1ccc(CNCCNc2nc3ccccc3o2)c(Cl)c1	–
8 (≈ 22.8 µM)	4 (≈ 11.4 µM)	> 64	Clc1ccc(CNCCCNc2nc3ccccc3o2)c(Cl)c1	–
8 (≈ 21 µM)	16 (≈ 42.1 µM)	32 (≈ 84.1 µM)	COc1ccc2nc(NCCCNCc3ccc(Cl)c(Cl)c3)oc2c1	–
2 (≈ 5.2 µM)	4 (≈ 10.4 µM)	32 (≈ 83.2 µM)	Clc1ccc2nc(NCCCNCc3ccc(Cl)c(Cl)c3)oc2c1	–
2 (≈ 5.2 µM)	4 (≈ 10.4 µM)	32 (≈ 83.2 µM)	Clc1ccc2oc(NCCCNCc3ccc(Cl)c(Cl)c3)nc2c1	–
1 (≈ 2.72 µM)	4 (≈ 10.9 µM)	32 (≈ 86.9 µM)	Fc1ccc2nc(NCCCNCc3ccc(Cl)c(Cl)c3)oc2c1	–
1 (≈ 2.72 µM)	4 (≈ 10.9 µM)	32 (≈ 86.9 µM)	Fc1ccc2oc(NCCCNCc3ccc(Cl)c(Cl)c3)nc2c1	–
1 (≈ 2.59 µM)	2 (≈ 5.18 µM)	32 (≈ 82.9 µM)	Fc1cc2nc(NCCCNCc3ccc(Cl)c(Cl)c3)oc2cc1F	–
32 (≈ 90.8 µM)	64 (≈ 182 µM)	> 64	Clc1ccc(CNCCNc2nc3ccccc3s2)cc1Cl	–
4 (≈ 10.9 µM)	16 (≈ 43.7 µM)	32 (≈ 87.4 µM)	Clc1ccc(CNCCCNc2nc3ccccc3s2)cc1Cl	–
